# Data: ChEMBL document CHEMBL3774359, “Synthesis of benzofuran derivatives as selective inhibitors of tissue-nonspecific alkaline phosphatase: effects on cell toxicity and osteoblast-induced mineralization” (Bioorg Med Chem Lett, 2016)
# The source made the active and inactive calls. The rule behind the calls is not given here.
# What was measured:
# [1] = Inhibition of porcine kidney TNAP using para-nitrophenylphosphate as substrate preincubated for 10 mins at pH 10.4 followed by substrate addition
# [2] = target: T1, Alkaline phosphatase, placental type (Homo sapiens, UniProt P05187); experiment: Inhibition of human placental alkaline phosphatase using para-nitrophenylphosphate as substrate preincubated for 10 mins at pH 7.8 followed by substrate addition
# [3] = Inhibition of porcine kidney TNAP using para-nitrophenylphosphate as substrate preincubated for 10 mins at pH 7.8 followed by substrate addition
# [4] = target: T2, Intestinal-type alkaline phosphatase (Bos taurus, UniProt P19111); experiment: Inhibition of bovine intestinal alkaline phosphatase using para-nitrophenylphosphate as substrate preincubated for 10 mins at pH 10.4 followed by substrate addition
# [5] = target: T1, Alkaline phosphatase, placental type; experiment: Inhibition of human placental alkaline phosphatase using para-nitrophenylphosphate as substrate preincubated for 10 mins at pH 10.4 followed by substrate addition
# [6] = target: T2, Intestinal-type alkaline phosphatase; experiment: Inhibition of bovine intestinal alkaline phosphatase using para-nitrophenylphosphate as substrate preincubated for 10 mins at pH 7.8 followed by substrate addition
# [7] = target: T3, Alkaline phosphatase, tissue-nonspecific isozyme (Mus musculus) (UniProt P09242); conditions: C57BL/6J, 10 to 40 uM
# T3 sequence (whole entry): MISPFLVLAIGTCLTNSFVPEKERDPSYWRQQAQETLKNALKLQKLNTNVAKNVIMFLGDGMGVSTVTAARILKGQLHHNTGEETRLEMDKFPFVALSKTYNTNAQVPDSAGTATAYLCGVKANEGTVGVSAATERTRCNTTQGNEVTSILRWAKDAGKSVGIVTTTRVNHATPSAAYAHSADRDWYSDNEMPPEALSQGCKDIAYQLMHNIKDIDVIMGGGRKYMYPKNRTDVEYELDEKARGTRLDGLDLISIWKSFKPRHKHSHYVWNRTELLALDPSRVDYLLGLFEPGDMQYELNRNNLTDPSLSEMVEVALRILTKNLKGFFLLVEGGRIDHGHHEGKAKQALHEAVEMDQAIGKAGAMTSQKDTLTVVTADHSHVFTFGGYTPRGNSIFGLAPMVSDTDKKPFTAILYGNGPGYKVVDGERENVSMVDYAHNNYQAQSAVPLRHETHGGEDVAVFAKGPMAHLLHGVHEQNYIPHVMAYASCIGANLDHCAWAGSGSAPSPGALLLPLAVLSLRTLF
# [8] = Inhibition of porcine kidney TNAP using para-nitrophenylphosphate as substrate preincubated for 10 mins at pH 7.8 followed by substrate addition; design: species or system Sus scrofa
# [9] = Cytotoxicity against human Saos2 cells assessed as reduction in cell viability at 10 to 40 uM after 3 days by MTT assay; type: cell-based; conditions: saos-2, 72 h
# Summary of the method: (§1)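 Cells (human osteoblast-like Saos-2 and MG63, mouse vascular smooth muscle line MOVAS-1, mouse primary osteoblasts) were incubated with or without inhibitor for 3 days. Viability was read by MTT assay.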
# [10] = target: T3, Alkaline phosphatase, tissue-nonspecific isozyme (Mus musculus); experiment: Inhibition of TNAP in C57BL/6J mouse primary osteoblasts assessed as reduction of ascorbic acid and beta-glycerophosphate-induced mineralization at 10 uM after 6 days by alizarin red-s staining based assay relative to control
# Summary of the method: (§2)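 Saos-2 cells and mouse primary osteoblasts received ascorbic acid plus β-glycerophosphate to stimulate differentiation and mineralization, with or without inhibitor. Mineral was quantified by Alizarin Red-S staining and expressed as percent of a control containing DMSO 0.1% (mL:mL) without inhibitor. Experiments were repeated in triplicate for each inhibitor (n = 9).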
# Sus scrofa = species on record: Sus scrofa; experiment: Uncompetitive inhibition of porcine kidney TNAP using para-nitrophenylphosphate as substrate preincubated for 10 mins at pH 7.8 to 10.4 followed by substrate addition
# [11] = Cytotoxicity against human MG63 cells assessed as reduction in cell viability at 10 to 40 uM after 3 days by MTT assay; type: cell-based; conditions: mg-63, 72 h
# Summary of the method: as §1
# [12] = Cytotoxicity against mouse primary osteoblasts assessed as reduction in cell viability at 10 to 40 uM after 3 days by MTT assay; type: cell-based; conditions: osteoblast, 72 h
# Summary of the method: as §1
# [13] = Cytotoxicity against mouse MOVAS1 cells assessed as reduction in cell viability at 10 to 40 uM after 3 days by MTT assay; type: cell-based; conditions: movas1, 72 h
# Summary of the method: as §1
# [14] = target: T4, Alkaline phosphatase, tissue-nonspecific isozyme (Homo sapiens) (UniProt P05186); experiment: Inhibition of TNAP in human Saos2 cells assessed as reduction of ascorbic acid and beta-glycerophosphate-induced mineralization at 20 to 40 uM after 6 days by alizarin red-s staining based assay; type: cell-based; conditions: SAOS-2
# T4 sequence (whole entry): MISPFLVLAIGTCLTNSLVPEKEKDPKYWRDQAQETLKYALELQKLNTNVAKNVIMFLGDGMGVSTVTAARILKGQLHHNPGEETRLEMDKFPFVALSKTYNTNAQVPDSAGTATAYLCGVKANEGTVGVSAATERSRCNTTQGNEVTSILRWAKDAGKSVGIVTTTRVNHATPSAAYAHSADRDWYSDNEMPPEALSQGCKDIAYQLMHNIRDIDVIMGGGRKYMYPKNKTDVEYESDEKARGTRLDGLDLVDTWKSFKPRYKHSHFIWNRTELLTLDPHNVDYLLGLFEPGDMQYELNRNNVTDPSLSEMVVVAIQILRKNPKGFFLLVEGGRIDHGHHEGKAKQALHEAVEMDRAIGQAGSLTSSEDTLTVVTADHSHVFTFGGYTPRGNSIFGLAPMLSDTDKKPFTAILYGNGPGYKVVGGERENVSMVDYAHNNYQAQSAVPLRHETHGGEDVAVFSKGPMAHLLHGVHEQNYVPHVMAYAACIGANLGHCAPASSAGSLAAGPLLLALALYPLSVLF
# Summary of the method: as §2
# T1 sequence (P05187 whole entry): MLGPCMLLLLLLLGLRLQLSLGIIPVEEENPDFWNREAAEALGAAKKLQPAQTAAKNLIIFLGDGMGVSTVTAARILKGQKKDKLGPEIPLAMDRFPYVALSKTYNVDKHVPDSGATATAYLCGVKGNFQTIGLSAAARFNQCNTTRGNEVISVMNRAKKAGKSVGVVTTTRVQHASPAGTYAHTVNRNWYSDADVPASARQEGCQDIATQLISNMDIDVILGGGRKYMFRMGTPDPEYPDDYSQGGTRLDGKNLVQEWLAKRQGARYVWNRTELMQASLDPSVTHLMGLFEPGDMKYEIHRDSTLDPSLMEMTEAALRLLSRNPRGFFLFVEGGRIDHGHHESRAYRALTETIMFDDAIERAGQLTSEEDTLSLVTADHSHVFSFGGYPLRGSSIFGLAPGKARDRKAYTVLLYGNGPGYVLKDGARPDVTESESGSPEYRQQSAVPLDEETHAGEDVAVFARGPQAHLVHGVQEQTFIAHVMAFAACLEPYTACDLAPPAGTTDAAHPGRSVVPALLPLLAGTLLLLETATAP
# T2 sequence (P19111 whole entry): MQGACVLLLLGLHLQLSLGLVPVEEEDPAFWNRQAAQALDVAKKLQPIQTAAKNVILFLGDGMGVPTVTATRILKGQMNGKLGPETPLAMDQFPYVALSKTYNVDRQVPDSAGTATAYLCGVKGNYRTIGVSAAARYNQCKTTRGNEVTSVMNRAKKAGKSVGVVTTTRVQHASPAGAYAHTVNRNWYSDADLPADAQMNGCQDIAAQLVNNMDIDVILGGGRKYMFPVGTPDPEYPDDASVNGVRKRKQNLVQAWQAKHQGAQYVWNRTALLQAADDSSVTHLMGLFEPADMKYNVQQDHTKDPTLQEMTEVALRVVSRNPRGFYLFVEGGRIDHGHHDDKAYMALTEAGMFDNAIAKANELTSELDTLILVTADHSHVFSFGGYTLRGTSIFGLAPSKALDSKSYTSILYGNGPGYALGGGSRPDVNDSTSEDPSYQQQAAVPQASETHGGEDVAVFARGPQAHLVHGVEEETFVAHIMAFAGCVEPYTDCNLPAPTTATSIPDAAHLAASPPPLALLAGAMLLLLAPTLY
IC50 [1] [µM],IC50 [2] [µM],IC50 [3] [µM],IC50 [4] [µM],IC50 [5] [µM],IC50 [6] [µM],inhibition [7],Ki [8] [µM],inhibition [10] [%],inhibition (Sus scrofa),inhibition [14],SMILES,Activity [9],Activity [11],Activity [12],Activity [13]
> 400,> 400,> 400,> 400,> 400,> 400,,,,,,N=c1sccn1CC(O)c1cc2ccccc2o1 (centres undefined),,,,
41,> 400,256,> 400,> 400,> 400,inactive,47,,,,c1ccc([C@H]2CN3CCSC3=N2)cc1 [LEVAMISOLE],,,,
> 400,> 400,> 400,> 400,> 400,> 400,,,,,,N=c1sccn1CC(=O)c1cc2ccccc2o1,,,,
28,> 400,124,> 400,> 400,> 400,,32,20,Active,Active,C1=CN2CC(c3cc4ccccc4o3)N=C2S1 (centres undefined),Non-toxic,Non-toxic,Non-toxic,Non-toxic
